High-throughput results as filed in PubChem BioAssay.
FLuc inh counter = firefly luciferase enzyme inhibitors, primary screen, artefact control for luciferase-based inhibitor screens, biochemical, luminescence, ATPLite. inhibition, % at 10 µM. AID 1006, 2008. Luciferin 4-monooxygenase (Photinus pyralis), P08659. actives 1.5% (n = 200,000). 10 min;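 active = inhibition above about 50% when tested at 10 µM, limit read from the data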
Target sequence (P08659 whole entry, looked up): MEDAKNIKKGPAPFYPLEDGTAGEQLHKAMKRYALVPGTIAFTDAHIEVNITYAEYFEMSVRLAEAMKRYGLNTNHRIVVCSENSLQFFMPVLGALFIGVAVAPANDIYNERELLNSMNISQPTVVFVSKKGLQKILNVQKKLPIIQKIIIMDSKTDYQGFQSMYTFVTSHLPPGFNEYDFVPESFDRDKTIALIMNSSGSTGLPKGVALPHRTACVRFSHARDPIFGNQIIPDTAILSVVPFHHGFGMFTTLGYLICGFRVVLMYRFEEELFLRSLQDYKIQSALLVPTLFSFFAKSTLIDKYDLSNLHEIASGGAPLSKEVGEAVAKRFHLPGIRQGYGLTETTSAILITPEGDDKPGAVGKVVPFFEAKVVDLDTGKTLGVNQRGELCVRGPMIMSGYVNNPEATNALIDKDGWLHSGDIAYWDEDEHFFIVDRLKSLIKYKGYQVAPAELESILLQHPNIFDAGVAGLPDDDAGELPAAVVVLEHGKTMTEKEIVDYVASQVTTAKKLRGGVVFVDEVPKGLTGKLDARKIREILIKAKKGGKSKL
C8 TRAIL sens = viability loss with TRAIL in NB7+C8 cells, primary screen, TRAIL sensitizer project, cell-based, ATPlite luminescence; inhibition (viability loss, TRAIL sensitization), % at 10 µM; actives 1% (n = 360,000); AID 624354, 2012;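 active = compounds causing at least 50% loss of cell viability in the single-dose screen, relative to plate controls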
PPC-1+TRAIL kill = compounds killing PPC-1 cancer cells with TRAIL present, primary screen, TRAIL potentiator project, ATPLite luminescence, uHTS. AID 1443, 2008. actives 0.41% (n = 220,000). PPC-1 cells + TRAIL, ATPLite viability luminescence. cell killing (% activity), % at 4 µM or 5 µM;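 active = cell killing above 50% in the first pass at 4 µM, then a duplicate retest at 5 µM averaging 50% or more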;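 note: plate controls were cells with TRAIL plus DMSO for no effect and medium-only wells lacking cells for full effect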
FLuc stim CS = FLuc activators, initial screening, artefact control for FLuc-dependent activation tests, biochemical, ATPlite luminescence; ATPlite luciferase biochemical, 10 min; 0 = ATP-free wells, 1 = DMSO control; activation factor at 10 µM; 200,000 tested, under 10 active;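 active = luciferase activation factor, scaled between plate controls, of at least 2 with compound at 10 µM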
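Assay system – cell-free luciferase reagent · Medium – PBS-based ATP solution · Dosing – test compounds dosed from 2 mM stocks in 100% DMSO · Timing – 10 min, room temperature · Technique – light output (luminescence) · Measure – luminescence gain marking luciferase activators · Controls – No-ATP low control, compound-free enzyme-plus-ATP high control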
STAT3 inh = IL-6 driven STAT3 reporter inhibitors, primary screen, U3A cells, luciferase, luminescence, MLSCN library. actives 0.89% (n = 190,000). IL-6 STAT3-luciferase reporter; host cell line lacks STAT1. inhibition, % at 5.5 µM;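 active = inhibition above the mean inhibition across all screened compounds plus 3 SD, cut at about 44% in these data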;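 note: 0% = DMSO only wells and 100% = 100 µM nifuroxazide control wells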
HSP90 refold inh = HSP90 inhibitors, primary screen, cell lysate, luminescence. Heat shock protein HSP 90 (rabbit reticulocyte lysate; luciferase refolding). Rabbit reticulocyte lysate, luciferase refolding luminescence, 3 h. actives 0.91% (n = 290,000). inhibition, % at 5.6 µM. AID 1789, 2009;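 active = inhibition above the screen-wide mean plus 3 SD, computed separately per campaign, cut at about 16% in these data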;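 note: 0% = DMSO wells and 100% = 60 µM geldanamycin wells; inhibitors lower the luminescence because luciferase stays unfolded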
Active calls of the source: *; / = no result shown. Sampled rows, rich in hits. Any-hit rate of the full collection: about 2.2%.

SMILES | FLuc inh counter | C8 TRAIL sens | PPC-1+TRAIL kill | FLuc stim CS | STAT3 inh | HSP90 refold inh
O=C(C1CCN(S(=O)(=O)c2ccccc2)CC1)N1CCN(Cc2ccccc2)CC1 | / | -17 | / | / | / | -7
O=C(Nc1cccc(-c2cnc3ccccc3n2)c1)C1CC(=O)N(c2ccccc2)C1 (configuration not stated) | / | 14 | / | / | / | -1
C=C(C)C1CCC(C)=C1COC(=O)Nc1ccccc1 (configuration not stated) | -4 | -24 | -6 | 1 | 22 | -2
C[C@H](CO)N1C[C@H](C)[C@H](CN(C)Cc2cncnc2)Oc2cc(Br)ccc2S1(=O)=O | / | 4 | / | / | / | /
CSc1ccccc1NC(=O)CN(C)CC(=O)NCC(=O)Nc1ccc(F)cc1 | / | 17 | / | / | / | /
Cc1ccc(C(=O)Nc2ccc(N3CCN(C)CC3)cc2)cc1 | / | 4 | / | / | / | 1
CCOc1ccc(CCNC(=O)COC(=O)c2ccc(Br)o2)cc1OCC | / | -13 | / | / | / | /
O=C(Nc1ccc2c(c1)OCCO2)c1c(F)cccc1F | 40 | 2 | 18 | 0.6 | 7 | 7
O=C(Nc1nc2c(s1)CCCC2)Oc1ccccc1 | 9 | 1 | 13 | 0.9 | -2 | 0
COc1cccc(C2=Nn3c(nnc3-c3ccccc3O)SC2)c1 | -1 | 11 | -12 | 1 | 13 | 2
CN1CCN(C2=C(NS(=O)(=O)c3ccccc3)C(=O)c3ccccc3C2=O)CC1 | / | 51* | / | / | / | 5
CSc1ccc(Cl)c(C(=O)Nc2ccc(Cl)cn2)c1 | -1 | 18 | 14 | 1 | 24 | 3
CCS(=O)(=O)N1Cc2ccccc2CC1C(=O)Nc1nc2ccccc2s1 (configuration not stated) | 35 | 29 | 17 | 0.7 | 22 | 26*
Cc1[nH]n(-c2ccccc2)c(=O)c1/C=N\NC(=O)C1COc2ccccc2O1 (configuration not stated) | 93* | 85* | 72* | 0.1 | 8 | 4
CCOc1ccc2nc(/N=C/c3c(C)[nH]n(-c4ccc(C)cc4)c3=O)sc2c1 | 65* | 37 | 35 | 0.3 | -15 | 0
CC(C)(C)C(=O)NCCc1nc2ccccc2n1CC(=O)c1ccc(Cl)cc1 | -10 | 6 | 12 | 1.1 | 2 | -3
CC1CCC(C(C)C)C(OC(=O)Cn2c(-c3ccc(Cl)cc3)[n+](C)c3ccccc32)C1 (configuration not stated) | / | 51* | 49 | / | / | 4
Cc1ccc(C2CC(c3cccs3)=NN2C(=O)CCl)cc1 (configuration not stated) | / | 77* | / | / | / | 3
O=C(CCNS(=O)(=O)c1ccc(Br)cc1)NCC(c1cccs1)N1CCOCC1 (configuration not stated) | / | -4 | / | / | / | /
Cc1ccc(-c2cnn(-c3ccccc3)c2N)cc1 | / | 79* | / | / | / | 14
CCO[C@@H]1OC(C(=O)NCc2nc3ccccc3[nH]2)=C[C@H](c2cn(C(C)=O)c3ccccc23)[C@H]1CCCO | -2 | -2 | 16 | 1 | / | 16*
CN(C)c1ccc(NC(=O)Oc2ccccc2)cc1 | 74* | -1 | -26 | 0.3 | 0 | 1
O=C1[C@H](Cc2ccccc2)NCC=CC[C@H](c2ccco2)N1Cc1ccccc1 | / | -3 | / | / | / | /
CCOC(=O)c1nnn2c1nc(Nc1cccc(C(F)(F)F)c1)c1ccccc12 | / | 59* | 18 | / | / | 1
Cc1ccc(C(=O)Nc2ccc3c(c2)nc2n3CCSC2)cc1 | 62* | 22 | 45 | 0.4 | 20 | 5
SMILES | FLuc inh counter | C8 TRAIL sens | PPC-1+TRAIL kill | FLuc stim CS | STAT3 inh | HSP90 refold inh
Cc1ccc(-n2c(SCC(=O)NCC3CCCO3)nc3n[nH]c(C)c3c2=N)cc1Cl (configuration not stated) | -11 | 5 | 27 | 1.1 | 45* | 1
CN(C)C(=O)NC1c2ccccc2-c2ccccc21 | / | -6 | / | / | / | -1
Cc1ccnc(NC(=O)CCC(=O)c2cccs2)c1 | / | 79* | / | / | / | /
O=C(CCl)N(c1ccccc1)c1ccccc1 | -4 | 94* | -6 | 1 | 31 | 2
c1ccc(-c2cc3nc(NCc4cccs4)ccn3n2)cc1 | / | -3 | / | / | / | /
O=S(=O)(CC(CN1CCCC1)N1CCCC1)c1ccc2ccccc2c1 (configuration not stated) | -7 | 10 | 26 | 1.1 | 20 | 0
COc1ccccc1Nc1nn2c(=O)c3ccc(C(=O)N4CCCCC4)cc3nc2s1 | / | 8 | / | / | / | -1
Cc1nnsc1C(=O)N/N=C/c1ccc2ccccc2c1O | -5 | 17 | 60* | 1.1 | 7 | 2
O=C1c2ccccc2S(=O)(=O)N1CC1CC(c2ccc(Cl)cc2)=NO1 (configuration not stated) | 50* | 39 | 12 | 0.5 | 4 | 0
CC(C)c1ccc(-c2cc(C(=O)NN3CCN(C)CC3)c3ccccc3n2)cc1 | 88* | 77* | 66* | 0.1 | -17 | -5
N#C/C(=C/c1ccc(N2CCOCC2)o1)C(=O)Nc1ccccc1 | 55* | 30 | 8 | 0.4 | 10 | -6
CC(/C=N/NC(=O)c1sc(N)nc1C)=C\c1ccccc1 | 30 | 6 | 28 | 0.7 | 27 | -5
COc1ccc(S(=O)(=O)N2CCC(C(=O)NCCC3=CCCCC3)CC2)cc1C | -2 | 54* | 27 | 1 | 7 | -1
CCOC(=O)c1c(C(F)(F)C(F)(F)C(F)(F)C(F)(F)F)n[nH]c1C | 1 | 12 | -2 | 1 | -18 | 9
CC1=C(C(=O)N(C)C)C(c2ccc(C)s2)NC(=S)N1 (configuration not stated) | -4 | -3 | -18 | 1 | 3 | 1
COc1ccccc1C(CNc1ccc(S(=O)(=O)N2CCCC2)cc1[N+](=O)[O-])N(C)C (configuration not stated) | / | 65* | / | / | / | 1
O=C(c1cccs1)c1no[n+]([O-])c1C(=O)c1cccs1 | 1 | 92* | 13 | 1 | -18 | 2
COc1ccc(N2CCC(CNC(=O)Nc3cccc(OC)c3)C2)cc1 (configuration not stated) | -6 | -8 | 15 | 1.1 | 8 | 1
CCc1ccc2oc(-c3cc(N=Cc4cccc(OC)c4O)ccc3O)nc2c1 | 84* | / | 37 | 0.2 | 41 | 6
COc1cc(/C=N/NC(=S)N/N=C/c2cc(OC)c(OC)c(OC)c2)cc(OC)c1OC | 68* | 16 | -1 | 0.3 | -14 | 3
COC(=O)C1C(=O)c2c([nH]c(C(=O)OC3CCCCC3)c2C)CC1C (configuration not stated) | 25 | 30 | 38 | 0.7 | -5 | -4
O=C(CNS(=O)(=O)c1ccc(Br)s1)NCC1COc2ccccc2O1 (configuration not stated) | -7 | 6 | 15 | 1.1 | 5 | 3
CCn1cnc2cc(NCc3nc4ccccc4n3C)ccc21 | 53* | 38 | 5 | 0.5 | 22 | 13
CCOC(=O)c1cccc(NC(=O)/C=C/c2ccc3c(c2)OCO3)c1 | 36 | 85* | 33 | 0.6 | 19 | 4
